Test results from ChEMBL document CHEMBL1135167, “Synthesis and antifungal activity of the 2,2,5-tetrahydrofuran regioisomers of SCH 51048” (2002).

Tests used:
Assay type in all cases: functional
Arthrodermataceae = experiment: Compound was tested for inherent antifungal geometric minimum inhibitory concentration (GMMIC) against Dermatophytes in serial dilution from 64 to 0.0313 ug/mL
Outline: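 Sabouraud dextrose broth, pH 5.7, inoculum ~10^4/cc, 27 °C, read visually at 72 h. MIC is the lowest concentration giving complete growth inhibition. Compound in DMSO or ethanol, serially diluted in broth. Geometric mean over T. mentagrophytes D24 and D30, T. rubrum D54 and D61, T. tonsurans D73 and M. canis D18.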

Candida = experiment: Compound was tested for inherent antifungal geometric minimum inhibitory concentration (GMMIC) against Candida albicans and Candida tropicalis in serial dilution from 64 to 0.0313 ug/mL
Outline: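 Eagle's minimum essential medium, pH 7.0. Compound in DMSO or ethanol, serially diluted in medium, inoculum 5×10^2/cc. Incubated at 37 °C under CO2 for 48 h. MIC is the lowest concentration with complete visible growth inhibition in microtiter wells. Geometric mean over C. albicans and C. tropicalis strains.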

Aspergillus sp. = experiment: Compound was tested for inherent antifungal geometric minimum inhibitory concentration (GMMIC) against Aspergillus in serial dilution from 64 to 0.0313 ug/mL
Outline: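 Broth microdilution in Sabouraud dextrose broth, pH 5.7. Compound dissolved in DMSO or ethanol and serially diluted in medium. Inoculum ~10^4/cc, incubated at 27 °C for 72 h. MIC is the lowest concentration giving complete growth inhibition by visual reading. Geometric mean taken across the Aspergillus isolates.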

| SMILES | GMMIC (Arthrodermataceae) | GMMIC (Candida) | GMMIC (Aspergillus sp.) |
| --- | --- | --- | --- |
| CCC(CC)n1ncn(-c2ccc(N3CCN(c4ccc(OC[C@H]5CO[C@](Cn6cncn6)(c6ccc(F)cc6F)C5)cc4)CC3)cc2)c1=O | >=128 ug ml-1 | 0.27 µg/mL | >=128 ug ml-1 |
| CCC(CC)n1ncn(-c2ccc(N3CCN(c4ccc(OC[C@H]5CC[C@](Cn6cncn6)(c6ccc(F)cc6F)O5)cc4)CC3)cc2)c1=O | >=0.35 ug ml-1 | 0.02 µg/mL | 0.25 µg/mL |
| CCC(CC)n1ncn(-c2ccc(N3CCN(c4ccc(OC[C@@H]5CO[C@@](Cn6cncn6)(c6ccc(F)cc6F)C5)cc4)CC3)cc2)c1=O | >=0.06 ug ml-1 | <=0.04 ug ml-1 | 0.04 µg/mL |
| CCC(CC)n1ncn(-c2ccc(N3CCN(c4ccc(OC[C@@H]5CC[C@@](Cn6cncn6)(c6ccc(F)cc6F)O5)cc4)CC3)cc2)c1=O | >=128 ug ml-1 | <=0.1 ug ml-1 | >=128 ug ml-1 |
| CCC(C)n1ncn(-c2ccc(N3CCN(c4ccc(OCC5COC(Cn6cncn6)(c6ccc(Cl)cc6Cl)O5)cc4)CC3)cc2)c1=O (racemic) [ITRACONAZOLE] | >=0.89 ug ml-1 | 0.04 µg/mL | 0.3 µg/mL |
